This note sets out measurements from ChEMBL document CHEMBL1124937 (J Med Chem, 1990).

Experiment [1] addresses Beta-2 adrenergic receptor (Mus musculus, UniProt P18762). Nature of the experiment: Ki value was determined by accumulation of c-AMP in S-49 mouse lymphoma cells (Beta2). It counts as cell-based. Put shortly:
(§1)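 Antagonist Ki from in vitro inhibition of cyclic AMP accumulation, with cAMP quantified by radioimmunoassay. Cells were prepared as in the group's earlier work. Ki was calculated with the Cheng–Prusoff equation. The four single stereoisomers of each derivative, the stereoisomeric mixture and the parent drug were tested. Relative potency is given versus the parent drug.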

The species entered for experiment [2] is Rattus norvegicus. Nature of the experiment: Biological activity in vitro, Ki value was determined by accumulation of c-AMP in rat fat cells (Beta1). It counts as functional, cell-based. The method in brief: as §1
The species named for experiment [3] is Rattus norvegicus. Nature of the experiment: Relative potency(RP) was determined for the biological activity determined in rat fat cells (Beta1). It counts as functional. Put shortly:
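Rat fat cells (β1), prepared as previously described, were assayed in vitro for antagonist inhibition of cAMP accumulation, with cAMP measured by radioimmunoassay. Ki values were calculated with the Cheng–Prusoff equation. Potency is expressed relative to the progenitor drug, which was tested alongside the individual stereoisomers and the stereoisomeric mixture.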

Beta-2 adrenergic receptor, sequence (P18762 whole entry): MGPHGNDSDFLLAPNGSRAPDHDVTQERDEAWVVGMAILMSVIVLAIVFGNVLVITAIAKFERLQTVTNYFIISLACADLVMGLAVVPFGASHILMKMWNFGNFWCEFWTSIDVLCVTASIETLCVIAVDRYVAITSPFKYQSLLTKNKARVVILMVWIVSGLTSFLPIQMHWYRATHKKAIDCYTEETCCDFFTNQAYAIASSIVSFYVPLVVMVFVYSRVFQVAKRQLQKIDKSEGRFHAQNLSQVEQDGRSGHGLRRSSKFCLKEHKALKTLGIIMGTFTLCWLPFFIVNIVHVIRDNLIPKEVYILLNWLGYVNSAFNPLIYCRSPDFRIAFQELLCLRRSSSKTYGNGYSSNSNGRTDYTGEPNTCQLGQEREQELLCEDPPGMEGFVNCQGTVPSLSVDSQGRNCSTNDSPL

In the case of `Cc1ccc(NC(=O)CCCCC(C)NCC(O)COc2cccc3ccccc23)cc1` (stereo unspecified), in experiment [1], the affinity, expressed as Ki, was 43.3 µM. For the compound `CC(=O)Nc1ccc(OC[C@@H](O)CN[C@H](C)CCCCC(=O)Nc2ccc(C)cc2)cc1`, the values for the inhibition constant Ki (in the experiment filed under Rattus norvegicus [2]; in experiment [1]) were 260 nM and 0.81 µM, respectively. This compound displayed a Relative potency in the experiment listed under Rattus norvegicus [3] of 2.71. For the compound `CC(=O)Nc1ccc(OC[C@@H](O)CN[C@H](C)CCCCC(=O)Nc2ccc(C(F)(F)F)cc2)cc1`, the figures for the Ki (in the experiment filed under Rattus norvegicus [2]; in experiment [1]) were 31 nM and 0.146 µM, respectively. The compound further had a Relative potency in the experiment listed under Rattus norvegicus [3] of 22.6.

Regarding `CC(=O)Nc1ccc(OC[C@H](O)CN[C@H](C)CCCCC(=O)Nc2ccc(C(F)(F)F)cc2)cc1`, the Ki (in general, the equilibrium dissociation constant of an inhibitor or competing ligand from its target) in the experiment listed under Rattus norvegicus [2] is 240 nM; in experiment [1] it was 2.17 µM. Besides, in the experiment listed under Rattus norvegicus [3], the Relative potency stood at 2.92.

`CC(=O)Nc1ccc(OC[C@H](O)CN[C@@H](C)CCCCC(=O)Nc2ccc(C)cc2)cc1`: the Ki was found to be 2620 nM in the experiment filed under Rattus norvegicus [2] and 9.24 µM in experiment [1]. The compound further showed a Relative potency in the experiment filed under Rattus norvegicus [3] of 0.267. As for `CC(=O)Nc1ccc(OCC(O)CNC(C)CCCCC(=O)Nc2ccc(C(F)(F)F)cc2)cc1` (stereo unspecified), the Ki in the experiment filed under Rattus norvegicus [2] stood at 130 nM; in experiment [1] it was 0.39 µM. Besides, in the experiment filed under Rattus norvegicus [3], the Relative potency came to 7.8. `C[C@H](CCCCC(=O)Nc1ccc(C(F)(F)F)cc1)NC[C@H](O)COc1cccc2ccccc12`: affinity in experiment [1] was put at a Ki of 45.9 µM. The same measure, in the same setting: under `Cc1ccc(NC(=O)CCCC[C@@H](C)NC[C@H](O)COc2cccc3ccccc23)cc1` stands 9.07 µM.

Turning to `CC(=O)Nc1ccc(OCC(O)CNC(C)CCCCC(=O)Nc2ccc(C)cc2)cc1` (stereo unspecified), the Ki in the experiment filed under Rattus norvegicus [2] is 260 nM; in experiment [1], 1.18 µM. In the experiment filed under Rattus norvegicus [3], this compound registered a Relative potency of 2.71.

As for `CC(CCCCC(=O)Nc1ccc(C(F)(F)F)cc1)NCC(O)COc1cccc2ccccc12` (stereo unspecified), the Ki in experiment [1] turned out to be 78 µM. In the case of `CC(=O)Nc1ccc(OC[C@@H](O)CN[C@@H](C)CCCCC(=O)Nc2ccc(C(F)(F)F)cc2)cc1`, the Ki came to 350 nM in the experiment listed under Rattus norvegicus [2] and 2.85 µM in experiment [1]. Also, the Relative potency in the experiment filed under Rattus norvegicus [3] came out at 2. In the case of `C[C@H](CCCCC(=O)Nc1ccc(C(F)(F)F)cc1)NC[C@@H](O)COc1cccc2ccccc12`, the Ki in experiment [1] was 130 µM. Take `CC(=O)Nc1ccc(OC[C@@H](O)CN[C@@H](C)CCCCC(=O)Nc2ccc(C)cc2)cc1`: the Ki in the experiment filed under Rattus norvegicus [2] came out at 1580 nM; in experiment [1], 15.6 µM. In the experiment filed under Rattus norvegicus [3], this compound returned a Relative potency of 0.442. The compound `Cc1ccc(NC(=O)CCCC[C@H](C)NC[C@H](O)COc2cccc3ccccc23)cc1` returned a Ki in experiment [1] of 41 µM.

With `Cc1ccc(NC(=O)CCCC[C@@H](C)NC[C@@H](O)COc2cccc3ccccc23)cc1`, the Ki in experiment [1] was 195 µM. Same read-out and setting: under `C[C@@H](CCCCC(=O)Nc1ccc(C(F)(F)F)cc1)NC[C@H](O)COc1cccc2ccccc12` stands 39 µM. As to `CC(=O)Nc1ccc(OC[C@H](O)CN[C@H](C)CCCCC(=O)Nc2ccc(C)cc2)cc1`, the Ki was determined as 1990 nM in the experiment listed under Rattus norvegicus [2] and 53.6 µM in experiment [1]. For the same compound, the Relative potency in the experiment filed under Rattus norvegicus [3] came to 0.351.

Consider `CC(=O)Nc1ccc(OC[C@H](O)CN[C@@H](C)CCCCC(=O)Nc2ccc(C(F)(F)F)cc2)cc1` (mixture of isomers), for which the inhibition constant (Ki) in the experiment filed under Rattus norvegicus [2] is 6700 nM; in experiment [1] it was 62 µM. The compound also yielded a Relative potency in the experiment listed under Rattus norvegicus [3] of 0.104. In experiment [1], `Cc1ccc(NC(=O)CCCC[C@H](C)NC[C@@H](O)COc2cccc3ccccc23)cc1` (racemic) showed a Ki of 195 µM. The same measure, in the same setting: under `C[C@@H](CCCCC(=O)Nc1ccc(C(F)(F)F)cc1)NC[C@@H](O)COc1cccc2ccccc12` (racemic) stands 179 µM. As for `CC(=O)Nc1ccc(OCC(O)CNC(C)C)cc1` (stereo unspecified) [PRACTOLOL], the affinity in the experiment listed under Rattus norvegicus [2] corresponds to a Ki of 700 nM.
